Results taken from ChEMBL document CHEMBL1146569, “The pterocellins, novel bioactive alkaloids from the marine bryozoan Pterocella vesiculosa” (J Nat Prod, 2003).

Columns and labels:
[1] = tested on: SNB-19; test: Growth inhibition of human SNB19 cells; format: functional
[2] = tested on: MOLT-4; test: Growth inhibition of human MOLT4 cells; format: functional
[3] = tested on: NCI-H226; test: Growth inhibition of human NCI-H226 cells; format: functional
[4] = tested on: OVCAR-3; test: Growth inhibition of human OVCAR-3 cells; format: functional
[5] = tested on: K562; test: Growth inhibition of human K562 cells; format: functional
[6] = tested on: SK-OV-3; test: Growth inhibition of human SKOV3 cells; format: functional
[7] = tested on: NCI-H23; test: Growth inhibition of human NCI-H23 cells; format: functional
[8] = tested on: NCI-H460; test: Growth inhibition of human NCI-H460 cells; format: functional
[9] = tested on: HT-29; test: Growth inhibition of human HT-29 cells; format: functional
[10] = tested on: CCRF-CEM; test: Growth inhibition of human CCRF-CEM cells; format: functional
[11] = tested on: Escherichia coli; test: Antimicrobial activity against Escherichia coli assessed per disk; format: functional
[12] = tested on: HCC 2998; test: Growth inhibition of human HCC2998 cells; format: functional
[13] = tested on: SF-295; test: Growth inhibition of human SF295 cells; format: functional
[14] = Growth inhibition of human Hs 578T cells; format: functional
[15] = tested on: SF-268; test: Growth inhibition of human SF268 cells; format: functional
[16] = tested on: UACC-62; test: Growth inhibition of human UACC62 cells; format: functional
[17] = tested on: NCI-H322M; test: Growth inhibition of human NCI-H322M cells; format: functional
[18] = tested on: U-251; test: Growth inhibition of human U251 cells; format: functional
[19] = tested on: OVCAR-8; test: Growth inhibition of human OVCAR8 cells; format: functional
[20] = tested on: SK-MEL-2; test: Growth inhibition of human SK-MEL-2 cells; format: functional
[21] = tested on: DU-145; test: Growth inhibition of human DU145 cells; format: functional
[22] = tested on: T47D; test: Growth inhibition of human T47D cells; format: functional
[23] = Cytotoxicity against african green monkey BSC1 cells at 40 ug/disk; format: cell-based; settings: chlorocebus aethiops, bsc-1
Outline: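 BSC-1 cells (ATCC CCL 26), a line derived from African green monkey kidney, are the host cells of the combined antiviral/cytotoxicity assay. Cytotoxicity is scored on these cells within that assay.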

[24] = tested on: HOP-62; test: Growth inhibition of human HOP62 cells; format: functional
[25] = tested on: OVCAR-4; test: Growth inhibition of human OVCAR4 cells; format: functional
[26] = tested on: UACC-257; test: Growth inhibition of human UACC257 cells; format: functional
[27] = tested on: SK-MEL-28; test: Growth inhibition of human SK-MEL-28 cells; format: functional
[28] = tested on: CAKI-1; test: Growth inhibition of human Caki1 cells; format: functional
[29] = tested on: EKVX; test: Growth inhibition of human EKVX cells; format: functional
[30] = tested on: KM12; test: Growth inhibition of human KM12 cells; format: functional
[31] = tested on: 786-0; test: Growth inhibition of human 786-0 cells; format: functional
[32] = tested on: HCT-116; test: Growth inhibition of human HCT116 cells; format: functional
[33] = tested on: SR; test: Growth inhibition of human SR cells; format: functional
[34] = Growth inhibition of human […] cells; format: functional
[35] = tested on: OVCAR-5; test: Growth inhibition of human OVCAR5 cells; format: functional
[36] = tested on: HOP-92; test: Growth inhibition of human HOP92 cells; format: functional
[37] = tested on: IGROV-1; test: Growth inhibition of human IGROV1 cells; format: functional
[38] = tested on: M14; test: Growth inhibition of human M14 cells; format: functional
[39] = tested on: BT-549; test: Growth inhibition of human BT549 cells; format: functional
[40] = tested on: TK-10; test: Growth inhibition of human TK10 cells; format: functional
[41] = tested on: NCI/ADR-RES; test: Growth inhibition of human NCI/ADR-RES cells; format: functional
[42] = tested on: Malme-3M; test: Growth inhibition of human MALME-3M cells; format: functional
[43] = tested on: SF-539; test: Growth inhibition of human SF539 cells; format: functional
[44] = tested on: Trichophyton mentagrophytes; test: Antimicrobial activity against Trichophyton mentagrophytes assessed per disk; format: functional
[45] = read-out: LC50 (the source's name)

With `COc1cn2c(cc1=O)C(=O)c1ccnc(Cc3ccccc3)c1-2` [PTEROCELLIN B] the GI50 [1] was 1600 nM, the TGI [1] was 3300 nM and the CC50 [1, 45] was 7000 nM. For the same molecule, the GI50 [2] was 1400 nM, the LC50 (concentration killing 50% of cells) [2] was 5600 nM and the TGI [2] was 2900 nM. The GI50 [3] was 1400 nM, the TGI [3] was 3500 nM and the CC50 [3, 45] was 8400 nM. It also gave a GI50 [4] of 200 nM, a TGI [4] of 600 nM and a CC50 [4, 45] of 3200 nM. The GI50 [5] was 1200 nM, the LC50 (concentration killing 50% of cells) [5] was 4900 nM and the TGI [5] was 2400 nM. The GI50 [6] was 2700 nM, the TGI [6] was 13800 nM and the CC50 [6, 45] was 47100 nM. The GI50 [7] was 100 nM, the LC50 (concentration causing 50% net cell kill) [7] was 700 nM and the TGI [7] was 300 nM. The GI50 [8] was 200 nM, the LC50 (concentration causing 50% cell kill) [8] was 5500 nM and the TGI [8] was 800 nM. The GI50 [9] was 500 nM, the LC50 [9] was 27300 nM and the TGI [9] was 3200 nM. For the same molecule, the GI50 [10] was 1700 nM, the TGI [10] was 5200 nM and the CC50 [10, 45] was greater than 100000 nM. For the same molecule, the MIC [11] was greater than 60 µg, the GI50 [12] was 400 nM and the LC50 (concentration killing 50% of cells) [12] was 3200 nM. The TGI [12] was 1000 nM, the GI50 [13] was 300 nM and the LC50 (concentration killing 50% of starting cells) [13] was 4000 nM. The TGI [13] was 1600 nM, the GI50 [14] was 5100 nM and the TGI [14] was greater than 100000 nM. It also gave a CC50 [14, 45] greater than 100000 nM, a GI50 [15] of 1700 nM and an LC50 (concentration killing 50% of cells) [15] of 21500 nM. For the same molecule, the TGI [15] was 5500 nM, the GI50 [16] was 200 nM and the LC50 (50% cell kill) [16] was 4100 nM. It also gave a TGI [16] of 600 nM, a GI50 [17] of 1100 nM and an LC50 (concentration killing 50% of cells) [17] of 4700 nM. The TGI [17] was 2200 nM, the GI50 [18] was 1000 nM and the TGI [18] was 2200 nM. The CC50 [18, 45] was 4700 nM, the GI50 [19] was 700 nM and the TGI [19] was 7600 nM. For the same molecule, the CC50 [19, 45] was 84800 nM, the GI50 [20] was 700 nM and the TGI [20] was 2200 nM. The CC50 [20, 45] was 5300 nM, the GI50 [21] was 200 nM and the TGI [21] was 300 nM. It also gave a CC50 [21, 45] of 600 nM, a GI50 [22] of 1300 nM and a TGI [22] of 3200 nM. For the same molecule, the CC50 [22, 45] was greater than 100000 nM, the Activity [23] was “Toxic” and the GI50 [24] was 1000 nM. It also gave a TGI [24] of 2100 nM, a CC50 [24, 45] of 4600 nM and a GI50 [25] of 1300 nM. It also gave an LC50 [25] of 5600 nM, a TGI [25] of 2700 nM and a GI50 [26] of 200 nM. The TGI [26] was 700 nM, the CC50 [26, 45] was 2900 nM and the GI50 [27] was 1000 nM. For the same molecule, the TGI [27] was 2600 nM, the CC50 [27, 45] was 6700 nM and the GI50 [28] was 1500 nM. For the same molecule, the TGI [28] was 3300 nM, the CC50 [28, 45] was 7400 nM and the GI50 [29] was 1400 nM. It also gave a TGI [29] of 3800 nM, a CC50 [29, 45] of 10700 nM and a GI50 [30] of 600 nM. It also gave a TGI [30] of 1900 nM, a CC50 [30, 45] of 4500 nM and a GI50 [31] of 1800 nM. It also gave an LC50 (concentration killing 50% of cells) [31] of 17900 nM, a TGI [31] of 5000 nM and a GI50 [32] of 500 nM. For the same molecule, the LC50 [32] was 4000 nM, the TGI [32] was 1600 nM and the GI50 [33] was 200 nM. For the same molecule, the TGI [33] was 1300 nM, the CC50 [33, 45] was 3700 nM and the GI50 [34] was 1500 nM. The TGI [34] was 4900 nM, the CC50 [34, 45] was greater than 100000 nM and the GI50 [35] was 1200 nM. For the same molecule, the TGI [35] was 2400 nM, the CC50 [35, 45] was 4900 nM and the GI50 [36] was 1700 nM. For the same molecule, the TGI [36] was 3800 nM, the CC50 [36, 45] was 8800 nM and the GI50 [37] was 1000 nM. For the same molecule, the TGI [37] was 2500 nM, the CC50 [37, 45] was 6000 nM and the GI50 [38] was 100 nM. It also gave an LC50 (concentration killing 50% of cells) [38] of 500 nM, a TGI [38] of 200 nM and a GI50 [39] of 1500 nM. It also gave a TGI [39] of 2900 nM, a CC50 [39, 45] of 5600 nM and a GI50 [40] of 1500 nM. It also gave a TGI [40] of 2900 nM, a CC50 [40, 45] of 5600 nM and a GI50 [41] of 1400 nM. For the same molecule, the TGI [41] was 3900 nM, the CC50 [41, 45] was 15300 nM and the GI50 [42] was 30 nM. The TGI [42] was 100 nM, the CC50 [42, 45] was 300 nM and the GI50 [43] was 1100 nM. For the same molecule, the TGI [43] was 2700 nM, the CC50 [43, 45] was 6400 nM and the MIC [44] was 3.9 µg.
